Key:
[1] = test system: AsPC-1 cells; assay: MTT cytotoxicity assay; assay type: cell-based; conditions: Homo sapiens, ASPC1, 48 h, AsPC-1, 48 h incubation, 2×10^4 cells per well
Summary of the method: (§1)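 Seeding was 2×10^4 per well for AsPC-1 and 1×10^4 for PANC-1, BxPC-3, Mia PaCa-2 and SU.86.86; cells adhered for 24 h at 37°C in 5% CO2. Test compound was given at 0.01, 0.1, 1, 10 and 100 μM for 48 h. MTT (5 mg/mL stock in PBS) was added for 4 h, dissolved in DMSO, and read at 490 nm. Viability was calculated against drug-free cells and cell-free blanks. Mean ± SD, n = 3.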

[2] = test system: PANC-1 cells; assay: MTT cytotoxicity assay; assay type: cell-based, Human
[3] = test system: BxPC-3 cells; assay: MTT cytotoxicity assay; assay type: cell-based; conditions: Homo sapiens, BXPC-3, 48 h
Summary of the method: as §1

[4] = test system: Mia PaCa-2 cells; assay: MTT cytotoxicity assay; assay type: cell-based; conditions: Homo sapiens
[5] = test system: SU.86.86 cells; assay: MTT cytotoxicity assay; assay type: cell-based; conditions: Homo sapiens, SU.86.86, 48 h
Summary of the method: as §1

[6] = test system: AsPC-1 cells; assay: Transwell cell invasion assay; assay type: cell-based, Human; conditions: AsPC-1, 1 μM, 48 h
Summary of the method: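 AsPC-1 cells (1×10^4) were placed in serum-free medium in the upper chamber of 8-μm-pore transwells, with complete medium below, and treated with 1 μM test compound for 48 h. Cells on the upper membrane surface were swabbed off. Cells on the lower surface were stained with 0.5% crystal violet and counted per field under bright-field microscopy. Mean ± SD, n = 3.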

[7] = test system: AsPC-1 cells; assay: Cell cycle analysis by flow cytometry; assay type: cell-based, Human; conditions: AsPC-1, 10 μM, 24 h
Summary of the method: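 AsPC-1 cells were seeded at 5×10^5 per well in 6-well plates and exposed to 10 μM test compound. They were then fixed overnight in cold 70% ethanol, stained with propidium iodide containing RNase A in the dark at room temperature, and analysed by flow cytometry for cell-cycle phase percentages. Mean ± SD, n = 3.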

[8] = test system: AsPC-1 cells; assay: Cellular accumulation by LC-MS/MS; assay type: cell-based, Human; conditions: AsPC-1, 10 μM, 48 h; Gem (Gem group), Gem and tcGem (LipotcGem group)
Summary of the method: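 AsPC-1 cells were seeded at 5×10^6 per 10 cm dish overnight and exposed to 10 μM test compound for 12, 24 or 48 h. Cells were washed, counted and sonicated at 4°C in methanol-water (1:1). Parent nucleoside and prodrug were quantified by LC-MS/MS on a C8 UPLC column. The gradient was water/acetonitrile with 0.1% formic acid at 0.2 mL/min.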

[9] = test system: AsPC-1 subcutaneous xenograft; assay: Pharmacodynamics in AsPC-1 subcutaneous xenograft model; assay type: in vivo, BALB/c nude mice
Summary of the method: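 Female BALB/c nude mice (18–20 g) received 5×10^6 AsPC-1 cells subcutaneously in the right flank. At ~100 mm3 they were sorted by volume and randomised into three groups. Dosing was i.v., Q3D × 6: 5% glucose vehicle, parent drug 10 mg/kg, or liposomal test compound 5 mg/kg. Tumour volume and body weight were followed throughout. Tumours were weighed on Day 30, one week after the last dose, and organs were taken for H&E. n = 5.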

[10] = test system: AsPC-1-luc orthotopic xenograft; assay: Pharmacodynamics in AsPC-1-luc orthotopic xenograft model; assay type: in vivo, BALB/c nude mice
Summary of the method: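 AsPC-1-luc cells were grown in RPMI-1640 with 10% FBS and 0.5 μg/mL puromycin. Under anaesthesia, 3×10^6 cells in 25 μL were injected into the pancreas of BALB/c nude mice. On day 7, luciferase substrate was given i.p. and mice were IVIS-imaged within 5 min, then grouped by bioluminescence. Dosing was i.v., Q3D × 6: 5% glucose, parent drug 10 mg/kg, or liposomal test compound 5 mg/kg. Mice were imaged on Days 17 and 27, followed by ex vivo organ imaging.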

[11] = Tissue distribution in AsPC-1 tumor-bearing mice; assay type: in vivo, BALB/c nude mice; conditions: i.v. 38 μmol/kg
Summary of the method: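 BALB/c nude mice carrying subcutaneous AsPC-1 tumours (5×10^6 cells, right flank; 300–500 mm3) received one i.v. bolus at an equimolar 38 μmol/kg (parent drug 10 mg/kg; liposomal prodrug 19 mg/kg). After cardiac perfusion, tumour, heart, liver, spleen, lung, kidney and pancreas were collected at 0.5, 4, 8, 12 and 24 h. Parent nucleoside and prodrug were measured by LC-MS/MS.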

Compound: Nc1ccn([C@@H]2O[C@H](CO)[C@@H](O)C2(F)F)c(=O)n1 [Gem, Gemcitabine]
- IC50 [1]: > 100 µM
- IC50 ([2]; Homo sapiens, PANC-1, 48 h): > 100 µM
- cell viability ([2]; PANC-1, lower cell densities and extended exposure time): above 50%
- IC50 [3]: 4.35 µM
- IC50 ([4]; MIA PaCa-2, 48 h): > 100 µM
- IC50 ([4]; MIA PaCa-2, 72 h): 73.5 µM
- IC50 [5]: > 100 µM
- invading cells [6]: 129 ± 27 cells per field
- Percentage of cells (%) S [7]: 35%
- intracellular accumulation [8]: 0.0015 nmol/10^6 cells
- tumor inhibition rate (TIR), tumor weight ([9]; Day 30, i.v. Q3D × 6, Gem 10 mg/kg, LipotcGem 5 mg/kg): 49%
- tumor inhibition rate (TIR), tumor volume ([9]; i.v. Q3D × 6, Gem 10 mg/kg, LipotcGem 5 mg/kg): 50%
- body weight ([9]; subcutaneous model, throughout treatment): No significant weight loss
- metastatic burden (bioluminescent signals, liver and intestine) ([10]; Day 27, ex vivo): moderate
- tumor inhibition rate (TIR) ([10]; orthotopic model, i.v. Q3D × 6, Gem 10 mg/kg, LipotcGem 5 mg/kg): 50%
- concentration in tumors ([11]; 8 h, Gem (Gem group), Gem and tcGem (LipotcGem group)): 0.004 µmol/g
- Gem concentration in tumor tissues and plasma over time [11]: undetectable beyond 8 h
